Compounds with a hit are over-represented: about 3.4% of the library has one in this group of screens.
AF4-AF9 inh = inhibitors of AF4 peptide binding to AF9, primary screen, biochemical, AlphaScreen, biotin-AF4 peptide, FLAG-AF9, single point; Protein AF-9 (Homo sapiens), P42568; inhibition, % at 10 µM; 350,000 compounds, 0.47% hits; AID 651704, 2012;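 active means every replicate reaching a set inhibition limit, whatever the replicate mean, cut at about 25% in these data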;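 further: 0% = plate neutral control median and 100% = total signal loss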
E-sel inducer = E-selectin induction in HUVECs, primary screen, imaging, HUVEC, immunofluorescence imaging, single point. normalized: neutral wells 0, TNF-alpha wells 100. activation, % at 7.58 µM. 260,000 compounds, 0.37% hits. AID 686992, 2013;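 active means mean E-selectin-positive cell signal at least 10% of the positive control, reached in at least 60% of replicates, without over 20% cell loss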
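Assay system: HUVEC primary endothelial cells. Input: 3,000 HUVEC seeded per well. Doses: one compound dose added by pin transfer. Read-out basis: % PE-positive cells. Benchmarks: TNF-alpha high, DMSO low. Detection: immunofluorescence imaging. Buffer or medium: EGM-2, gelatin.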
SIRT5 inh = SIRT5 desuccinylase inhibitors, primary screen, biochemical, fluorescence imaging, single point, set 5; AID 652115, 2013; 330,000 compounds, 1.1% hits; NAD-dependent protein deacylase sirtuin-5, mitochondrial (Homo sapiens), Q9NXA8; Purified SirT5, succinyl-peptide AMC, trypsin-coupled fluorescence; inhibition, % at 15 µM; in the data active means inhibition above about 15%
rRNA inh HTS = reduced GFP signal of wild-type E. coli, primary screen, bacterial rRNA inhibitor project, GFP/RFP fluorescence, OD600, single point | E. coli WT GFP vs humanized-ribosome RFP mutants, 24 h; hits give low values; DMSO median 0, no signal -100 | GFP signal change (wild-type ribosome), % (no concentration beside the values) | 350,000 compounds, 1.6% hits;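 active means significant combined selectivity score with lowered wild-type GFP, culture density cut under 30%, mutant RFP and density less affected; inactive means any of these conditions unmet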
ERAP1 HTS inh = human ERAP1 aminopeptidase inhibitors, primary screen, biochemical, single point, plate reader. Endoplasmic reticulum aminopeptidase 1 (Homo sapiens), Q9NZ08. AID 652197, 2013. 340,000 compounds, 0.15% hits. recombinant ERAP1, Leu-AMC fluorescence, 60 min. inhibition, % at 10.7 µM;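 active means mean replicate inhibition of at least 30%, or all replicates individually reaching that 30% level; inactive means mean below 30% and not every replicate reaching it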;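 further: 0% = neutral control wells and 100% = L-leucinethiol positive control wells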
Target sequence (Q9NZ08 whole entry, looked up): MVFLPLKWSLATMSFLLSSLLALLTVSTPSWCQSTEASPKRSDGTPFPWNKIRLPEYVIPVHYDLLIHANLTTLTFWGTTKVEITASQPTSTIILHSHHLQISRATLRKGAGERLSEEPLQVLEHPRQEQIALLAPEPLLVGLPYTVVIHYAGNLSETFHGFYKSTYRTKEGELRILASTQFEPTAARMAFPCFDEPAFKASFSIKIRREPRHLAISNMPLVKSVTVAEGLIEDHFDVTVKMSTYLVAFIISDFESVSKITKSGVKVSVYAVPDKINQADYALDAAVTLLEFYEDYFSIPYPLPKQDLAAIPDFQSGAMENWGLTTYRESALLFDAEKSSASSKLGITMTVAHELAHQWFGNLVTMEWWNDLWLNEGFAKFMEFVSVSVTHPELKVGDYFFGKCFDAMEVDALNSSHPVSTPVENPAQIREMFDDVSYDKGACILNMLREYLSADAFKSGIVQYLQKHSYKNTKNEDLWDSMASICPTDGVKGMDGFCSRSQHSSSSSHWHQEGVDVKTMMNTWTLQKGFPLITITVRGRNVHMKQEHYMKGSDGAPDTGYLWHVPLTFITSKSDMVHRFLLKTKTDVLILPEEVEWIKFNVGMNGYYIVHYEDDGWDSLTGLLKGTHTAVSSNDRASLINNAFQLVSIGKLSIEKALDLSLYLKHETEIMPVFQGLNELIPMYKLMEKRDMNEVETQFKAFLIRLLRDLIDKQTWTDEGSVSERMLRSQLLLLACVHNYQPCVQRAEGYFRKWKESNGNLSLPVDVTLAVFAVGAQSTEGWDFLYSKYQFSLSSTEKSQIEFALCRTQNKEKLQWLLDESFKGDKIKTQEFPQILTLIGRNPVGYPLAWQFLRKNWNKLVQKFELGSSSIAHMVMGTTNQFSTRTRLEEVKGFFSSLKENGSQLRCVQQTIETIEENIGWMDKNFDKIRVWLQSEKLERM
S100A4 inh HTS = inhibitors of S100A4-myosin IIA peptide binding, primary screen, biochemical, fluorescence polarization, TAMRA-MyoIIA peptide | 360,000 compounds, 0.14% hits | Protein S100-A4 (Homo sapiens), P26447 | inhibition, % at 10.7 µM;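 active means mean inhibition of at least 70% across replicates, with every replicate also reaching that level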
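Material: S100A4 monomer (human). Medium: Calcium-containing HEPES buffer, pH 7.2. Probe or stimulus: labelled myosin peptide probe, 5 nM. Compound dosing: one concentration per compound. Timing: polarization read 5 min after assay mix addition, stable 5–60 min. Benchmarks: DMSO as neutral control, TFP as positive control.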
* = called active by the depositor; nt = no result given.

SMILES	AF4-AF9 inh	E-sel inducer	SIRT5 inh	rRNA inh HTS	ERAP1 HTS inh	S100A4 inh HTS
COCC#Cc1cnc2c(c1)C(=O)N([C@H](C)CO)C[C@@H](C)[C@H](CN(C)C(=O)c1cnccn1)O2	-3.1	nt	4.5	4.9	1.5	-2.0
c1ccc(-c2cncnc2)cc1	-2.2	0.0	25.1*	10.3	-2.8	0.1
CCCC#Cc1cnc2c(c1)C(=O)N([C@@H](C)CO)C[C@@H](C)[C@H](CN(C)S(=O)(=O)c1cccc(OC)c1)O2	0.8	0.1	29.0*	-4.3	1.5	4.5
Cc1cc(OC(C)C(=O)NCC(O)c2ccccc2)c2c(C)c(C)c(=O)oc2c1 (centres undefined)	-1.7	0.9	-6.1	-1.6	2.7	-2.6
NNC(=S)Nc1cccc(-c2n[nH]c(=S)o2)c1	nt	-0.2	18.3*	-6.0	-8.4	-7.8
CON(C)C(=O)CCN(Cc1ccccc1)C(=O)OC(C)(C)C	2.6	-0.1	nt	8.3	-1.8	-1.4
COc1cccc(CC(=O)Nc2cccc3ccccc23)c1	0.4	-0.2	-6.4	3.8	-2.8	-0.6
O=C(C=Cc1ccccc1)c1cccs1	4.2	-0.1	nt	-22.2*	-0.9	3.7
C[C@@H]1CCCCO[C@H](CN(C)Cc2ccc(C(=O)Nc3ccccc3N)cc2)[C@@H](C)CN([C@@H](C)CO)C(=O)c2cc(N(C)C)ccc2O1	nt	nt	nt	-2.6	nt	nt
CC(C)C(=O)NN(C(=O)c1ccccc1)c1ccccc1	-2.2	nt	6.7	8.3	5.0	1.8
O=C(C[C@@H]1CC[C@@H]2[C@H](COC[C@H](O)CN2Cc2ccc(Cl)cc2)O1)NCCc1ccccc1	-0.5	-0.1	-0.1	-4.9	0.4	-3.7
CC(C)C#Cc1ccc([C@H]2[C@H](CO)N3C(=O)CN(C(=O)NC4CCCC4)C[C@@H]23)cc1	-0.6	0.1	2.6	6.3	1.7	-14.1
O=C(NCCc1ccncc1)[C@@H]1N[C@@H]2c3ccc(/C=C/c4ccccc4)c(=O)n3C[C@@H]2[C@H]1CO	-1.4	0.3	-59.3	-1.0	-65.9	0.6
COc1ccc(C(=O)N/N=C/c2ccccn2)cc1OC	0.6	nt	2.0	-29.4*	0.2	0.0
C=CCSc1nnc(NC(=O)c2cn(CC)c3nc(C)ccc3c2=O)s1	1.9	2.4	19.9*	-28.5	-4.3	-21.1
O=C(O)c1cc(S(=O)(=O)N2CCN(C(c3ccccc3)c3ccccc3)CC2)ccc1Cl	3.0	nt	-1.7	-16.1*	-1.5	-2.5
CCC(=O)N(C)C[C@@H]1Oc2cc(C#CCN(C)C)ccc2S(=O)(=O)N([C@@H](C)CO)C[C@@H]1C	-1.0	0.0	2.5	4.1	2.3	2.8
O=C(Nc1ccc2c(c1)[C@@H]1C[C@@H](CC(=O)N3CCOCC3)O[C@H](CO)[C@@H]1O2)C1CCOCC1	-1.1	-0.2	-2.0	0.7	-1.2	0.5
COc1ccc(S(=O)(=O)Nc2ccc3c(c2)C(=O)N([C@@H](C)CO)C[C@@H](C)[C@H](CN(C)Cc2ccc(-c4ccccc4)cc2)O3)cc1	-0.7	-0.1	20.9*	4.8	2.6	6.3
CC(/C=N/NC(=O)c1cc(-c2cccn2C)n[nH]1)=C\c1ccccc1	1.4	1.0	-6.1	-40.4*	-1.1	4.0
C[C@H]1CC=CC[C@H](c2ccccc2)NC(=O)[C@@H](Cc2ccccc2)N(C)C(=O)c2ccccc2O1 (mixture of isomers)	nt	nt	nt	-3.8	nt	nt
CC[n+]1ccc(/C=C/c2ccc(N(C)C)cc2)c2ccccc21	73.2*	114.6*	3.8	-75.8	16.1	42.6
O=c1c(Cc2c(F)cccc2Cl)c(O)ccn1C1CC1	-3.7	1.1	4.2	-31.0*	0.8	-2.9
O=C(NN=Cc1cccc2ccccc12)C1CC1	4.0	0.2	-0.3	-16.1	1.3	0.8
CC(C)C#Cc1cnc2c(c1)C(=O)N([C@@H](C)CO)C[C@@H](C)[C@@H](CN(C)C(=O)c1cnccn1)O2	-18.8	-0.3	-0.1	-0.3	-7.3	-1.9
SMILES	AF4-AF9 inh	E-sel inducer	SIRT5 inh	rRNA inh HTS	ERAP1 HTS inh	S100A4 inh HTS
COc1ccc(NS(=O)(=O)c2cc(NC(=O)c3ccc(=O)[nH]n3)ccc2N2CCOCC2)cc1	4.3	nt	0.0	-27.4*	1.1	-1.2
CCOc1ccc(CC(=O)Nc2cccc(-c3ccc4nnc(C)n4n3)c2)cc1	2.2	-0.3	0.7	-34.0*	nt	-1.9
C[C@@H]1CN([C@@H](C)CO)C(=O)c2cc(NS(=O)(=O)c3ccc(Cl)cc3)ccc2O[C@H]1CN(C)Cc1ccc(Oc2ccccc2)cc1	1.1	0.1	16.6*	1.5	-1.8	-1.4
Oc1cccc(/C=N/Nc2cccc3cccnc23)c1	2.8	nt	-0.6	-35.0*	-0.9	3.3
CO[C@H]1CN(C)C(=O)c2ccc(NC(=O)Nc3cc(Cl)cc(Cl)c3)cc2OC[C@H](C)NC[C@H]1C	17.6	nt	-8.5	2.0	-6.0	8.6
C[C@@H]1CN([C@H](C)CO)C(=O)c2cccc(NC(=O)Nc3ccc(C(F)(F)F)cc3)c2O[C@H]1CN(C)S(=O)(=O)c1cccs1	-3.2	16.0	16.6*	4.1	2.0	-34.6
CCCN1C[C@H](C)[C@H](OC)CN(C)C(=O)c2ccc(NC(=O)c3ccccc3F)cc2OC[C@H]1C	-2.5	-0.2	3.8	1.6	nt	6.9
COc1ccccc1CN(C)C[C@@H]1OCc2ccccc2-c2c(n(C)c3ccccc23)C(=O)N([C@H](C)CO)C[C@@H]1C	5.0	0.6	-0.3	1.7	-1.3	11.5
CCS(=O)(=O)N1CC(=O)N2[C@H](CO)[C@H](c3ccc(C4=CCCCC4)cc3)[C@@H]2C1	1.9	-0.2	22.1*	-0.2	nt	nt
Cc1ccc(C2(C)NC(=O)N(CCOc3ccccc3)C2=O)cc1 (centres undefined)	nt	nt	2.8	-33.1*	0.9	2.1
CCN1C(=O)C2(C(C#N)=C(N)Oc3c2c(C)nn3-c2ccccc2)c2ccccc21 (centres undefined)	1.9	nt	-1.2	-18.8	-6.1	-1.6
Cc1ccc(S(=O)(=O)Nc2ccc3c(c2)CC(=O)N([C@H](C)CO)C[C@@H](C)[C@H](CN(C)S(=O)(=O)c2cccs2)O3)cc1	-14.5	-0.2	0.6	-2.3	-5.4	-0.1
C[C@@H]1CCCCO[C@@H](CN(C)C(=O)Nc2cccc3ccccc23)[C@H](C)CN([C@H](C)CO)C(=O)c2cc(NS(=O)(=O)c3ccc(F)cc3)ccc2O1	1.4	0.0	-0.9	2.1	-4.9	-2.6
C[C@@H]1CN([C@H](C)CO)C(=O)Cc2cc(NC(=O)CCCN(C)C)ccc2O[C@@H]1CN(C)Cc1ccc(-c2ccccc2)cc1	7.3	nt	99.0*	-59.8	-0.2	-5.4
CC(C)NC(=O)N1CC[C@H]2[C@@H]1c1cc(C#Cc3cccnc3)ccc1N(C)[C@H]2CO	nt	0.8	nt	-1.1	nt	nt
